Fewer inactive variants are shown than the library holds.
B1: tRNA (parent)
chain: GUUCCGUUGGCGUAAUGGUAACGCGUCUCCCUCCUAAGGAGAAGACUGCGGGUUCGAGUCCCGUACGGAACG

Variants of: B1
Assay: yeast fitness relative to wild type (ratio to wild type); higher = fitter; tRNA-Arg(CCU), competitive growth, 37 C, YPD
Procedure, shortened: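 Variants of the tRNA-Arg(CCU) gene, chemically synthesised with a 3% per-site mutation rate at 69 sites, were placed at the native genomic locus in Saccharomyces cerevisiae. The pooled strains were competed in YPD at 37°C for 24 hours in six parallel replicates. Gene amplicons from the start population and from each end population were read by 100-nucleotide paired-end sequencing. Darwinian fitness relative to wild type came from changes in genotype frequencies; genotypes needed ≥ 100 starting reads, and estimates < 0.5 were set to 0.5.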

For A21C C30U, which yeast fitness is on record?
The yeast fitness was 0.734.

For A21C C30U A36C, which yeast fitness is on record?
Its yeast fitness is ≤ 0.5.

For A21C C30U C31G C33U C61A, which yeast fitness is on record?
The yeast fitness was ≤ 0.5.

Which yeast fitness does the source give for A21C C30U C62A here?
The yeast fitness was 0.644.

For A21C C30U G38A, which yeast fitness is on record?
Its yeast fitness is ≤ 0.5.

Which yeast fitness does the source give for A21C C31A A65C here?
Its yeast fitness is ≤ 0.5.

With A21C C31A C33G C46A as the variant, how does the yeast fitness read?
The yeast fitness was ≤ 0.5.

Which yeast fitness does the source give for A21C C31A C49U here?
The yeast fitness was 0.734.

Which yeast fitness does the source give for A21C C31A U32G A40G here?
The yeast fitness was ≤ 0.5.

For A21C C31G, which yeast fitness is on record?
Its yeast fitness is 0.657.

For A21C C31G C33G G44A C66U, which yeast fitness is on record?
Its yeast fitness is 0.526.

For A21C C31G C66U, which yeast fitness is on record?
Its yeast fitness is ≤ 0.5.

With A21C C31U G38A G39C C49G as the variant, how does the yeast fitness read?
Its yeast fitness is ≤ 0.5.

For A21C C33A C61U, which yeast fitness is on record?
Its yeast fitness is ≤ 0.5.

With A21C C33G A37U U64G as the variant, how does the yeast fitness read?
The yeast fitness was 0.617.

With A21C C33U as the variant, how does the yeast fitness read?
Its yeast fitness is 0.687.

Which yeast fitness does the source give for A21C C33U A36G G39A G44A C55G U59C here?
Its yeast fitness is ≤ 0.5.

Which yeast fitness does the source give for A21C C33U C55U A57C C61A here?
The yeast fitness was ≤ 0.5.

For A21C C33U C61A, which yeast fitness is on record?
Its yeast fitness is 0.593.

For A21C C34G, which yeast fitness is on record?
Its yeast fitness is 0.577.

For A21C C34G A43U, which yeast fitness is on record?
The yeast fitness was ≤ 0.5.

With A21C C34G C46A as the variant, how does the yeast fitness read?
Its yeast fitness is ≤ 0.5.

With A21C C34G C46U as the variant, how does the yeast fitness read?
The yeast fitness was ≤ 0.5.

Which yeast fitness does the source give for A21C C34G C60A here?
Its yeast fitness is ≤ 0.5.

With A21C C34G G41C G67C as the variant, how does the yeast fitness read?
The yeast fitness was 0.653.

Which yeast fitness does the source give for A21C C34U A65U here?
Its yeast fitness is ≤ 0.5.

Which yeast fitness does the source give for A21C C34U C49U A69U here?
The yeast fitness was 0.53.

For A21C C34U C49U G63A A69U, which yeast fitness is on record?
The yeast fitness was ≤ 0.5.

With A21C C34U G51C as the variant, how does the yeast fitness read?
The yeast fitness was ≤ 0.5.

Which yeast fitness does the source give for A21C C34U G56A here?
Its yeast fitness is 0.551.

Which yeast fitness does the source give for A21C C34U U35C here?
The yeast fitness was ≤ 0.5.

For A21C C46A, which yeast fitness is on record?
Its yeast fitness is 0.995.

With A21C C46G C55U as the variant, how does the yeast fitness read?
The yeast fitness was 0.523.

For A21C C46U C61G, which yeast fitness is on record?
The yeast fitness was ≤ 0.5.

Which yeast fitness does the source give for A21C C49A here?
Its yeast fitness is 0.742.

Which yeast fitness does the source give for A21C C49G here?
Its yeast fitness is 0.732.

With A21C C49U as the variant, how does the yeast fitness read?
Its yeast fitness is 0.824.

With A21C C49U A69U as the variant, how does the yeast fitness read?
The yeast fitness was 0.61.

With A21C C55A as the variant, how does the yeast fitness read?
The yeast fitness was 0.605.

With A21C C55A A57U as the variant, how does the yeast fitness read?
Its yeast fitness is 0.535.

For A21C C55G, which yeast fitness is on record?
The yeast fitness was ≤ 0.5.

Which yeast fitness does the source give for A21C C55G A57U G67A here?
The yeast fitness was ≤ 0.5.

Which yeast fitness does the source give for A21C C55U here?
Its yeast fitness is 0.712.

For A21C C55U A69C, which yeast fitness is on record?
Its yeast fitness is ≤ 0.5.

For A21C C60A A69G, which yeast fitness is on record?
Its yeast fitness is ≤ 0.5.

Which yeast fitness does the source give for A21C C61G G68A here?
Its yeast fitness is ≤ 0.5.

For A21C C61U, which yeast fitness is on record?
Its yeast fitness is 0.679.

Which yeast fitness does the source give for A21C C62U A65C here?
The yeast fitness was 0.654.

For A21C C66G, which yeast fitness is on record?
Its yeast fitness is 0.609.

For A21C C66U, which yeast fitness is on record?
Its yeast fitness is 0.757.

For A21C G23A A37C U54C, which yeast fitness is on record?
The yeast fitness was ≤ 0.5.

For A21C G23A A37C U54C A65G, which yeast fitness is on record?
Its yeast fitness is ≤ 0.5.

For A21C G23A C24U C31U C49U, which yeast fitness is on record?
The yeast fitness was ≤ 0.5.

Which yeast fitness does the source give for A21C G23A C24U C31U C49U G67A here?
The yeast fitness was ≤ 0.5.

For A21C G23A C46G U53C, which yeast fitness is on record?
Its yeast fitness is 0.698.

For A21C G23A C49A, which yeast fitness is on record?
Its yeast fitness is ≤ 0.5.

With A21C G23C G52C A65C as the variant, how does the yeast fitness read?
The yeast fitness was ≤ 0.5.

For A21C G23U U59G, which yeast fitness is on record?
The yeast fitness was ≤ 0.5.

For A21C G25C A57G, which yeast fitness is on record?
Its yeast fitness is 0.516.

With A21C G25C U26G A70C as the variant, how does the yeast fitness read?
Its yeast fitness is ≤ 0.5.

Which yeast fitness does the source give for A21C G25C U26G U59A here?
The yeast fitness was ≤ 0.5.

For A21C G25C U26G U59A A70C, which yeast fitness is on record?
Its yeast fitness is 0.559.

For A21C G25C U26G U59G A65C, which yeast fitness is on record?
Its yeast fitness is ≤ 0.5.

With A21C G38C G44C as the variant, how does the yeast fitness read?
The yeast fitness was 0.544.

With A21C G38C G63C A70U as the variant, how does the yeast fitness read?
Its yeast fitness is ≤ 0.5.

For A21C G39A C49A, which yeast fitness is on record?
Its yeast fitness is ≤ 0.5.

Which yeast fitness does the source give for A21C G39A G52C C62U here?
The yeast fitness was ≤ 0.5.

For A21C G39C A42U G48C, which yeast fitness is on record?
Its yeast fitness is ≤ 0.5.

Which yeast fitness does the source give for A21C G41C here?
The yeast fitness was 0.695.

For A21C G44A U47C, which yeast fitness is on record?
Its yeast fitness is 0.51.

For A21C G44C A57G G68C, which yeast fitness is on record?
The yeast fitness was 0.66.

With A21C G44C G56A G63C G68A A69G as the variant, how does the yeast fitness read?
The yeast fitness was ≤ 0.5.

Which yeast fitness does the source give for A21C G48A here?
The yeast fitness was 0.854.

Which yeast fitness does the source give for A21C G48A C55U A65C here?
The yeast fitness was ≤ 0.5.

With A21C G48C G56C as the variant, how does the yeast fitness read?
The yeast fitness was ≤ 0.5.

Which yeast fitness does the source give for A21C G50A here?
Its yeast fitness is 0.672.

Which yeast fitness does the source give for A21C G50C here?
Its yeast fitness is 0.584.

Which yeast fitness does the source give for A21C G51A here?
Its yeast fitness is 0.658.

With A21C G51C as the variant, how does the yeast fitness read?
Its yeast fitness is 0.528.

Which yeast fitness does the source give for A21C G52A here?
Its yeast fitness is 0.636.

Which yeast fitness does the source give for A21C G52C here?
The yeast fitness was 0.511.

For A21C G52C G67C, which yeast fitness is on record?
The yeast fitness was ≤ 0.5.

Which yeast fitness does the source give for A21C G56A A57G C66U here?
The yeast fitness was ≤ 0.5.

Reference: the RNAGym collection of RNA variant scans (doi:10.1126/science.aae0568)
